# CHO parental Ca: ATP-evoked calcium signal inhibitors, parental CHO, primary screen, counter-screen for OX1R antagonist project, cell-based, fluorescence, Fluo-8 calcium dye; parental CHO-K1, ATP-induced calcium, Fluo-8 fluorescence; inhibition, % at 5.6 µM; hit rate 0.63% among 330,000; AID 463079, 2010;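 active = inhibition above that plate's mean sample inhibition plus 3 SD, cut at about 26% in these data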;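 also: 0% = ATP-challenged DMSO wells and 100% = DMSO wells without ATP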
#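 Assay system: parental CHO cells; Read-out basis: percent inhibition of ATP-evoked calcium rise, normalized to controls; Benchmarks: ATP and no-ATP DMSO wells; Compound dosing: single nominal dose of 5.6 µM per compound; Signal: Fluo-8 calcium dye fluorescence; Also added: ATP as calcium-mobilizing challenge; Repeats: singlicate.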
# TAAR1 agonist: human TAAR1 agonists, primary screen, Fluo-8 calcium fluorescence, CHO RD-HGA16 cells. vehicle wells 0%, saturating PEA agonist 100%. AID 624467, 2012. activation, % at 3 µM. Trace amine-associated receptor 1 (Homo sapiens), Q96RJ0. hit rate 0.99% among 360,000;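 active = activation above the mean activation of all test compounds in the run plus 3 SD, cut at about 38% in these data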
# Target sequence (Q96RJ0 whole entry, looked up): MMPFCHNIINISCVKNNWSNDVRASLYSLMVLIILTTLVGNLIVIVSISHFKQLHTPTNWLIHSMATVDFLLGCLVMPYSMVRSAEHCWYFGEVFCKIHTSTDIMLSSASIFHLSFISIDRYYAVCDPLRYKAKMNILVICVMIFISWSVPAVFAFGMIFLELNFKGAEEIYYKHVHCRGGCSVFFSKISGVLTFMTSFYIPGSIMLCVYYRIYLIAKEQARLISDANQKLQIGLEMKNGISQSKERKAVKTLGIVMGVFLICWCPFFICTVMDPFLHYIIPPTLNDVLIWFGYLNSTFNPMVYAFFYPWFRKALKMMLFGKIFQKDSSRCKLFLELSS
#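 System: CHO-derived RD-HGA16 cells with stable Gα16 and human TAAR1 / Times: 17-24 h plating, Fluo-8 75 min 37 °C, 30 min RT / Technique: calcium-sensitive Fluo-8 signal, excitation 470-495, emission 515-575 nm / Measure: % activation relative to PEA EC100 response / Benchmarks: DMSO and PEA EC100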
# TAAR1 antagonist: human TAAR1 antagonists, primary screen, Fluo-8 calcium fluorescence, CHO RD-HGA16 cells. antagonist. inhibition, % at 3 µM. hit rate 1.5% among 360,000;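 active = inhibition above a per-plate cutoff, the mean inhibition of test compounds on that plate plus 3 SD, cut at about 49% in these data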;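 also: 0% = DMSO plus EC80 beta-PEA response and 100% = DMSO alone without agonist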
#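 System: RD-HGA16 CHO cells with stable hTAAR1 and Gα16 | Probe or stimulus: EC80 β-phenethylamine stimulus | Dosing: 3 µM, single point | Times: Dye loading 75 min at 37 °C, then 30 min room temperature | Measured by: Fluo-8 calcium-sensitive fluorescence | Read-out basis: % inhibition of agonist calcium response | Replicates: n of 1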
# OX1R antag-1: OX1R (HCRTR1) antagonists, primary screen, fluorescence, CHO/OX1R cells, Fluo-8 calcium, orexin A | Fluo-8 calcium fluorescence | inhibition, % at 5 µM | hit rate 0.43% among 330,000 | AID 434989, 2010;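 active = inhibition above its plate's threshold, mean inhibition of all tested compounds on the plate plus 3 SD, cut at about 37% in these data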;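 also: 0% = orexin A challenge wells and 100% = SB-334867-A antagonist wells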
# GalR3 antagonist: GalR3 antagonists in HEK293 cells, primary screen, cell-based, fluorescence readout | HEK293 GalR3-CNG cAMP membrane potential fluorescence; galR3 body fused to GalR1 C-terminus | Galanin receptor type 3 (Homo sapiens), O60755 | inhibition, % at 3 µM | hit rate 0.44% among 360,000;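 active = inhibition above the screen-wide average plus 3 SD, cut at about 13% in these data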;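 also: forskolin and galanin both at EC90 stimulate the cells; cAMP rise reported by CNG channel membrane potential dye signal; 0% = forskolin plus galanin with DMSO and 100% = forskolin alone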
# Target sequence (O60755 1-299 limits assumed): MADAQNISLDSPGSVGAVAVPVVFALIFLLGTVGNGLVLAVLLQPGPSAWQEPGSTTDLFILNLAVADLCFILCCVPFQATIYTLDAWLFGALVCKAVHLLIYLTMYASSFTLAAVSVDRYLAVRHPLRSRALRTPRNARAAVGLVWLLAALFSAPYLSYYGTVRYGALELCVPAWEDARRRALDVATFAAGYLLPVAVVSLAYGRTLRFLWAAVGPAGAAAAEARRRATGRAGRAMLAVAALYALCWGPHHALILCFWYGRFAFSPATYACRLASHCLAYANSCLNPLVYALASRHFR
# OX1R antag-2: antagonists of human orexin 1 receptor (OX1R); OX1R-expressing cells, FRET antagonist read-out; hit rate 1.8% among 330,000; inhibition, % at 6.6 µM; in the data active = inhibition mostly above about 38%, no sharp cut-off; inactive = mostly below about 40%;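 also: 0% = agonist challenge alone and 100% = reference antagonist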
# GalR3 antag conf: GalR3 antagonist hit confirmation, cell-based, fluorescence, triplicate; HEK293 GalR3 CNG cAMP biosensor, membrane potential fluorescence; galR3 fused to GalR1 carboxy tail; challenged with forskolin and galanin at EC90; inhibition, % at 3 µM; AID 652245, 2013; shares compounds with GalR3 antagonist; hit rate 59% among 1,600;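 active = inhibition above the primary screen's cutoff, the mean inhibition of all screened compounds plus 3 SD, cut at about 13% in these data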;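 also: 0% = forskolin plus galanin and 100% = forskolin alone with DMSO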
# CNG parental: nonspecific cAMP agonists in parental HEK-CNG cells, counter-screen for GalR3 antagonist project, cell-based, fluorescence, high throughput; hit rate 10% among 1,600; activation, % at 3 µM; shares compounds with GalR3 antagonist; HEK293-CNG parental cells, cAMP membrane potential fluorescence; normalised: DMSO wells 0%, forskolin wells 100%; in the data active = activation above about 1.3%
# Active calls of the source: *; · = not tested or not shown. Sampled rows, rich in hits. Any-hit rate of the full collection: about 4.3%.
SMILES,CHO parental Ca,TAAR1 agonist,TAAR1 antagonist,OX1R antag-1,GalR3 antagonist,OX1R antag-2,GalR3 antag conf,CNG parental
O=C(OCC(=O)N1CCc2ccccc21)c1n[nH]c(=O)c2ccccc12,-24,16,13,-28,8,20,·,·
COc1cccc(NC(=O)c2ccc(CN3CCc4ccccc4C3)cc2)c1,-8,-1,11,-18,46*,8,102*,0
CC1CN(C)C(C)C/C1=N/Oc1ccccc1[N+](=O)[O-] (configuration not stated),-2,4,-2,1,13*,27,3,0
CCN(C1CCS(=O)(=O)C1)S(=O)(=O)c1ccc(Cl)s1 (configuration not stated),·,1,-3,·,-3,·,·,·
COc1ccc(-c2cc(N)n(S(=O)(=O)c3c(F)c(F)c(F)c(F)c3F)n2)cc1OC,45*,16,46,24,54*,19,60*,1
COc1ccc(CC2(CO)CCN(Cc3ccc(OC(F)(F)F)cc3)CC2)cc1,-12,10,-21,-23,17*,7,-4,1.8*
O=S(=O)(c1ccc(Cl)cc1)N1CCN(S(=O)(=O)N2CCCCCC2)CC1,4,7,-9,-14,16*,8,3,0
CC1(C)CC(=O)/C(=C(\O)CCCN2C(=O)c3ccccc3C2=O)C(=NCC(=O)O)C1,2,6,0,9,15*,9,1,0
CCN(CC)S(=O)(=O)c1ccc(C(=O)NCCN(C)C)cc1,1,6,-20,-23,20*,4,4,0
CCC(C(=O)NC1CCCCC1)n1c2ccccc2c2nc(=O)cc(C)n21 (configuration not stated),-11,-1,-1,-13,-2,4,·,·
COc1ccc(NCc2nnc(SCC(=O)Nc3ccccc3)n2C)cc1,-7,0,5,-10,·,11,-1,0
COc1ccccc1NC(=O)Cc1nc(CCl)cs1,-5,1,-12,-7,14*,19,12,0
COc1cccc(CN(C)C(=O)c2cc(COc3ccc4ncccc4c3)on2)c1,66*,11,45,41,88*,40,99*,0
O=C(NCC(F)(F)F)c1ccc2sc([C@@H]3O[C@H](CO)[C@H](O)[C@H](O)[C@H]3O)nc2c1,·,3,-6,·,40*,·,0,0
CC(C)CN=CC1=C(O)c2ccccc2C1=O,-21,0,-32,-20,-2,21,·,·
O=C(COn1nnc2ccc(C(F)(F)F)cc21)Nc1c(Cl)cccc1Cl,-26,0,-9,-48,15*,20,6,0
CC1CC(C)CN(C(=O)CSCC(=O)O)C1 (configuration not stated),-2,1,-10,-10,13*,0,-2,0
CC(CNC(=O)COc1ccc2c(c1)OCO2)c1ccccc1 (configuration not stated),-9,13,-2,-17,-4,0,·,·
CC(C)CCOc1cccc(OCC(=O)Nc2ccncc2)c1,59*,6,23,55*,92*,44,110*,-1
COc1ccccc1C(=O)N1CCN(C(=O)c2oc3c(C)c(C)ccc3c2C)CC1,·,6,23,·,1,·,·,·
COC(CNS(=O)(=O)c1ccc(S(=O)(=O)N2CCCC2)cc1)OC,-8,1,-25,-12,13*,23,7,0
CCOC(=O)C1=CN(CC)CCC1=O,·,3,5,·,-6,·,·,·
COCCn1c(SCCCC(=O)c2ccc(Br)cc2)nnc1-c1ccncc1,22,11,10,26,18*,27,38*,0
CC1(C)CC(NC(=O)c2ccc(Cl)c(Cl)c2)CC(C)(C)N1,-5,10,-1,-29,-10,-1,·,·
Oc1ccc(N2CCN(c3ncnc4sc(-c5ccccc5)cc34)CC2)cc1,·,-1,12,·,3,·,·,·
SMILES,CHO parental Ca,TAAR1 agonist,TAAR1 antagonist,OX1R antag-1,GalR3 antagonist,OX1R antag-2,GalR3 antag conf,CNG parental
COc1cc2ccccc2c2c1CCCC2=O,-28,3,-6,-11,·,28,-6,1
CC1(C(=O)NCc2cccs2)CCN1C(=O)Cc1cccc2ccccc12 (configuration not stated),·,1,-8,·,-8,·,·,·
O=C(CCN1CCOCC1)NNC(=S)NC(=O)c1ccccc1,-4,4,6,1,-1,11,·,·
Cn1c(CN2CCCCC2)nc2cc(NC(=O)c3ccc(Cl)cc3)ccc21,-23,-1,2,-16,81*,10,48*,0
CSCC[C@@H](C(=O)O)N1Cc2ccccc2C1=O,-2,1,3,-22,·,-1,·,·
O=C(CSC1=NS(=O)(=O)c2cc(F)ccc2N1)Nc1ccccc1,-6,1,-29,-3,8,13,·,·
COc1ccc(NC(=O)n2ncc3c(C)cccc32)cc1,-7,4,-10,-30,-7,3,·,·
Cc1ccc(S(=O)(=O)N2CCCCC2)cc1NC(=O)CSc1ncccn1,-14,2,14,-23,-6,1,·,·
COc1cc2c(cc1OC)C(c1ccc3c(c1)OCO3)C1=C(CC(C)(C)CC1=O)N2 (configuration not stated),-11,5,4,-25,13*,18,29*,1
COCC(COS(N)(=O)=O)Cc1ccccc1 (configuration not stated),-9,1,-4,-16,·,13,-3,0

# Compound activity deposited in PubChem by The Scripps Research Institute Molecular Screening Center.
